Results: ChEMBL document CHEMBL1123902, “Synthesis and antiinflammatory and analgesic activity of 5-aroyl-1,2-dihydro-3H-pyrrolo[1,2-a]pyrrole-1-carboxylic acids. The 6-substituted compounds” (1987)

Columns and labels:
Assay type in all cases: functional
Rattus norvegicus [1] = organism: Rattus norvegicus; assay: Gastrointestinal erosive activity was determined by 7-day chronic assay in rats; settings: 168 h, read-out: MED
Outline: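 Chronic 7-day gastrointestinal erosion assay in rats; read-out is the minimum dose producing erosion (MED).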

Rattus norvegicus [2] = organism: Rattus norvegicus; assay: Antiinflammatory activity was determined by inhibition of adjuvant-induced arthritis in rats with respect to naproxen
[3] = Ratio of MED GI erosion to ED30 for carrageenan rat paw was determined
Outline: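 Therapeutic ratio calculated as the minimum erosive dose from the 7-day rat gastrointestinal erosion assay divided by the ED30 from the carrageenan rat paw edema assay.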

Mus musculus = organism: Mus musculus; assay: Analgesic activity in mice by phenyl quinone-induced writhing assay with respect to aspirin.
Outline: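 Phenylquinone-induced writhing in mice; potency expressed as ED50 with 95% confidence limits, relative to aspirin as reference; number of mice recorded per test.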

Rattus norvegicus [4] = assay: Antiinflammatory activity was determined by inhibition of carrageenan-induced edema in rat paw with respect to phenylbutazone
Outline: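 Carrageenan-induced rat paw edema; potency expressed as ED30 relative to phenylbutazone as reference; number of rats recorded.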

Rattus norvegicus [5] = organism: Rattus norvegicus; assay: Antiinflammatory activity was determined by inhibition of cotton pellet granuloma in rats with respcet to Indomethacin
Rattus norvegicus [6] = organism: Rattus norvegicus; assay: Antiinflammatory activity was determined to inhibit cotton pellet granuloma in rats with respcet to Indomethacin
Rattus norvegicus [7] = organism: Rattus norvegicus; assay: Antiinflammatory activity was determined to inhibit adjuvant-induced arthritis in rats with respect to naproxen
Rattus norvegicus [8] = organism: Rattus norvegicus; assay: Antiinflammatory activity was determined by inhibition of cotton pellet granuloma in rats with respect to Indomethacin

Structure (SMILES)	minimal effective dose (Rattus norvegicus [1])	relative potency (Rattus norvegicus [2])	Therapeutic index [3]	relative potency (Mus musculus)	relative potency (Rattus norvegicus [4])	relative potency (Rattus norvegicus [5])	relative potency (Rattus norvegicus [6])	relative potency (Rattus norvegicus [7])	ED30 (Rattus norvegicus [4])	relative potency (Rattus norvegicus [8])
Cc1ccc(C(=O)c2c(C)cc3n2CCC3C(=O)O)cc1 (stereo not given)	2.5 mg/kg	3	7	250	43	0.7	–	–	–	–
O=C(c1ccc(F)cc1)c1c(Br)cc2n1CCC2C(=O)O (stereo not given)	–	–	–	120	96	–	–	–	–	–
COCCCc1cc2n(c1C(=O)c1ccccc1)CCC2C(=O)O (stereo not given)	–	–	–	≤ 3	< 10	–	–	–	–	–
O=C(c1ccc(Cl)cc1)c1c(Cl)cc2n1CCC2C(=O)O (stereo not given)	~0.2 mg/kg	40	1	167	88	3	–	–	–	–
O=C(c1ccccc1)c1c(Br)cc2n1CCC2C(=O)O (stereo not given)	–	–	–	314	7.4	–	–	–	–	–
COc1ccc2cc([C@H](C)C(=O)O)ccc2c1 [NAPROXEN]	30 mg/kg	–	22	7	11	–	0.2	1	–	–
COc1ccc2c(c1)c(CC(=O)O)c(C)n2C(=O)c1ccc(Cl)cc1 [INDOMETHACIN]	–	–	–	60	16	–	1	7	–	–
COCCc1cc2n(c1C(=O)c1ccc(F)cc1)CCC2C(=O)O (stereo not given)	–	–	–	1.1	–	–	–	–	≤ 0.3 mg/kg	–
CCc1cc2n(c1C(=O)c1ccc(F)cc1)CCC2C(=O)O (stereo not given)	–	–	–	121	46	–	–	–	–	–
COCCCc1cc2n(c1C(=O)c1ccc(Cl)cc1)CCC2C(=O)O (stereo not given)	–	–	–	≥ 1.5	1.2	–	–	–	–	–
COCCc1cc2n(c1C(=O)c1ccccc1)CCC2C(=O)O (stereo not given)	–	–	–	7.6	–	–	–	–	≤ 0.3 mg/kg	–
Cc1cc2n(c1C(=O)c1ccccc1)CCC2C(=O)O (stereo not given)	1.7 mg/kg	1	5	250	43	–	–	–	–	1
CS(=O)(=O)c1ccc(C(=O)c2c(Cl)cc3n2CCC3C(=O)O)cc1 (stereo not given)	–	–	–	≤ 0.8	< 1	–	–	–	–	–
Cc1cc2n(c1C(=O)c1ccc(F)cc1)CCC2C(=O)O (stereo not given)	1.2 mg/kg	3	12	302	103	1	–	–	–	–
COCCCc1cc2n(c1C(=O)c1ccc(F)cc1)CCC2C(=O)O (stereo not given)	–	–	–	~1	< 3	–	–	–	–	–
CSc1ccc(C(=O)c2c(Cl)cc3n2CCC3C(=O)O)cc1 (stereo not given)	–	–	–	100	68	–	–	–	–	–
COc1ccc(C(=O)c2c(Cl)cc3n2CCC3C(=O)O)cc1 (stereo not given)	~1.3 mg/kg	4	5	201	55	0.7	–	–	–	–
Cc1ccc(C(=O)c2c(Cl)cc3n2CCC3C(=O)O)cc1 (stereo not given)	5 mg/kg	11	11	158	32	0.2	–	–	–	–
Cc1cc(CC(=O)O)n(C)c1C(=O)c1ccc(Cl)cc1 [ZOMEPIRAC]	–	–	17	36	26	–	–	–	–	–
COCCc1cc2n(c1C(=O)c1ccc(Cl)cc1)CCC2C(=O)O (stereo not given)	–	–	–	5	–	–	–	–	< 0.3 mg/kg	–
Cc1cc2n(c1C(=O)c1ccc(Cl)cc1)CCC2C(=O)O (stereo not given)	0.6 mg/kg	3.5	5	167	122	2	–	–	–	–
O=C(c1ccc(F)cc1)c1c(Cl)cc2n1CCC2C(=O)O (stereo not given)	~0.3 mg/kg	13	3	151	139	1	–	–	–	–
CCc1cc2n(c1C(=O)c1ccccc1)CCC2C(=O)O (stereo not given)	–	–	–	108	26	–	–	–	–	–
COc1ccc(C(=O)c2c(C)cc3n2CCC3C(=O)O)cc1 (stereo not given)	–	–	–	130	73	–	–	–	–	–
O=C(c1ccccc1)c1c(Cl)cc2n1CCC2C(=O)O (stereo not given)	~1.7 mg/kg	< 8	1	246	10	0.6	–	–	–	–
C1CCC(NC2CCCCC2)CC1.Cc1cc2n(c1C(=O)c1ccccc1)CCC2(C)C(=O)O (stereo not given)	–	–	–	40	< 7	–	–	–	–	–
